An excerpt weighted towards active compounds, which were near 1.3% of everything screened.
Arrestin-AP2 inh: inhibitors of beta-arrestin/AP2 binding, primary screen, biochemical, GPCR trafficking, flow cytometry; inhibition, % at 10 µM; 340,000 tested, 0.31% active; FITC-arrestin peptide / GST-AP2 beads; AP2 beta2 appendage carries R879A mutation; beta-arrestin 1 C-terminal peptide binding to AP2 beta2-adaptin appendage (human); AID 504490, 2011;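 active means inhibition above a set limit, near 3 SD of compounds lacking own fluorescence, cut at about 54% in these data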;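 further: plate controls were DMSO wells for no effect and 5 µM unlabelled arrestin peptide for full effect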
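System: GST-AP2 R879A glutathione beads; medium: PBS, Tween 20 0.05%, BSA 0.1%; reagent: fluorescein-tagged arrestin peptide at 50 nM final; schedule: pre-incubation 12 min, peptide binding 1 h, room temperature; detection: flow cytometry, FL1 (488/535 nm); read-out: inhibition as reduced fluorescein signal on beads, percent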
NTR1 agonist: agonists of human NTR1, primary screen, imaging, U2OS cells, beta-arrestin-GFP, high content; activation, % at 20 µM; AID 493036, 2011; NTR1-U2OS beta-arrestin-GFP spot imaging, agonist mode; 330,000 tested, 0.17% active; Neurotensin receptor type 1 (Homo sapiens), P30989;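 active means activation at or above 40% of the spot to cytoplasm intensity ratio, with at least 20 cells analyzed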;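 further: 0% = DMSO without peptide and 100% = 100 nM NTR1 peptide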
PLCg1 inh: PLC-gamma1 enzyme inhibitors, primary screen, biochemical, fluorescence, purified enzyme; 1-phosphatidylinositol 4,5-bisphosphate phosphodiesterase gamma-1 (Homo sapiens), P19174; fluorogenic substrate; inhibition, % at 12.2 µM; 370,000 tested, 0.84% active; AID 720700, 2013; in the data active means inhibition above about 9.5%
PLCb3 inh: human PLC-beta3 inhibitors, primary screen, biochemical, fluorescence | 1-phosphatidylinositol 4,5-bisphosphate phosphodiesterase beta-3 (Homo sapiens), Q01970 | Purified PLC-beta3, fluorogenic substrate | inhibition, % at 12.2 µM | 370,000 tested, 0.18% active | AID 720704, 2013;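 further: 0% = median of compound wells on plate and 100% = full blocker control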
Target sequence (Q01970 whole entry, looked up): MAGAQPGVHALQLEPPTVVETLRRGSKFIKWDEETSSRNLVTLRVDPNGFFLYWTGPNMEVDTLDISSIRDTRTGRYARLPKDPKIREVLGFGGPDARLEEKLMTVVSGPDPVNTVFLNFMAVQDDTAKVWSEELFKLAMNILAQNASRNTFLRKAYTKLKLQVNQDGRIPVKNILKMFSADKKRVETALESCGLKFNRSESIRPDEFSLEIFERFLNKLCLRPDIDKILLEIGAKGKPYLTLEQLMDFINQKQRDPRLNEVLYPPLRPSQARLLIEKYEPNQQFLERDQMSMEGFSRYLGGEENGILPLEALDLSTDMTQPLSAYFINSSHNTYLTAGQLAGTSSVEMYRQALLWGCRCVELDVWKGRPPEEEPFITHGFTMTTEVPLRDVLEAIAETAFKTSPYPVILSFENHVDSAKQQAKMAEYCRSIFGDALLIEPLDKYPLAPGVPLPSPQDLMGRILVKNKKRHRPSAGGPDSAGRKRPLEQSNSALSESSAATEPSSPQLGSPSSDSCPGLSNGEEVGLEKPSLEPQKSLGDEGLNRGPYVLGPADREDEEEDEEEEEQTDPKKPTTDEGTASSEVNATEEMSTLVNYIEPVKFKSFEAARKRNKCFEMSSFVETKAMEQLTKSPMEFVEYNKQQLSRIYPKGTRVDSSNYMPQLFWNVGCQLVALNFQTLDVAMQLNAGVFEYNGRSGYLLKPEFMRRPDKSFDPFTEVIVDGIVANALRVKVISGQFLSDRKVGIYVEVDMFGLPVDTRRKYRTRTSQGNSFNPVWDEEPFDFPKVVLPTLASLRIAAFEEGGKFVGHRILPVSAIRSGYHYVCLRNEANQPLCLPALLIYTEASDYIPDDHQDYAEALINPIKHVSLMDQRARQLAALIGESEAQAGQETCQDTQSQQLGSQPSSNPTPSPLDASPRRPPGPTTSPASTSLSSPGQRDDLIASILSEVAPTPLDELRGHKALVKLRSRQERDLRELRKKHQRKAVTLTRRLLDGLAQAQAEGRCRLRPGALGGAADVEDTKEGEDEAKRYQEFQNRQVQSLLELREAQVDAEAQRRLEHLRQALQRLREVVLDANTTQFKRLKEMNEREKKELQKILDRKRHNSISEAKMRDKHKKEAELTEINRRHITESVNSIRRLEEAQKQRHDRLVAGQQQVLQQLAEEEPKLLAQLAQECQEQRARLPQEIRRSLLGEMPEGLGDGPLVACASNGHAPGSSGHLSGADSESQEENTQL
PLCg1 ctr: PLC-gamma1 enzyme inhibitors, counter-screen for PLC-beta3 inhibitor project, biochemical, fluorescence. 3,300 tested, 3.1% active. purified PLC-gamma1, fluorogenic substrate. shares compounds with PLCg1 inh. inhibition, % at 12.3 µM; in the data active means inhibition above about 9.5%
PLCb3 confirm: PLC-beta3 inhibitor confirmation, biochemical, fluorescence, purified enzyme | shares compounds with PLCg1 inh | fluorogenic substrate fluorescence | inhibition, % at 12.3 µM | 3,300 tested, 1% active | AID 743261, 2014
The depositor's hits bear a star; x = not tested or not shown. Unless noted, no stated cut-off is given here; in the data, active means inhibition above about 11%; inactive means the rest.

SMILES	Arrestin-AP2 inh	NTR1 agonist	PLCg1 inh	PLCb3 inh	PLCg1 ctr	PLCb3 confirm
CN(C)S(=O)(=O)Oc1ccc(C(=O)Nc2ccc([N+](=O)[O-])cc2)cc1	0	-2	3	2	x	x
Cc1ccccc1NS(=O)(=O)c1cc(C(=O)NCc2ccco2)ccc1C	0	2	10*	3	3	2
Cc1sc(NC(=O)CCS(=O)(=O)c2ccccc2)c(C#N)c1C	-2	1	-1	-1	x	x
CCOCCCNC(=O)C(c1ccc(C)cc1)N(Cc1ccc2c(c1)OCO2)C(=O)CNC(C)=O (stereo not drawn)	4	-2	13*	0	-26	-12
CCOC(=O)c1c(C)n(C)c2cc(Br)c(OC)cc12	3	9	4	-1	x	x
C[C@H]1[C@@H](OC(=O)Nc2ccccc2F)CC[C@@]23CCCN2C(=O)CCC[C@@H]13	x	x	0	4	x	x
N#Cc1c(NC(=O)C2CC(c3ccccc3O)=NO2)sc2c1CCC2 (stereo not drawn)	18	4	14*	0	-4	-2
COCCCNC(=O)C[C@H]1C[C@@]2(C(=O)OC)C(=C[C@H](COCc3ccccc3)O[C@@H]2C)N(Cc2cccc3ccccc23)C1=O	x	x	7	-2	x	x
O=C(Nc1cccc(C(F)(F)F)c1)c1cc(S(=O)(=O)N2CCCCC2)ccc1N1CCOCC1	-1	0	-1	-1	x	x
CCCCN(C(=O)COc1ccc(C)cc1OC)c1c(N)n(CCC)c(=O)[nH]c1=O	8	-1	12*	-5	-3	-1
COc1ccc(-n2nc(C(=O)Nc3ccc4c(c3)OCO4)c3c4ccccc4n(C)c3c2=O)cc1	11	4	12*	6	-51	-9
O=C(CS(=O)c1cccc(C(F)(F)F)c1)Nc1ccc(Cl)cc1Cl (stereo not drawn)	-1	-2	17*	3	13*	4
C=CCN(CC#Cc1ccc(C)cc1)Cc1ccc(OC)cc1OC	x	x	0	0	x	x
O=C(Nc1nnc([C@H]2C[C@H](O)[C@@H](CO)O2)s1)NC(c1ccccc1)c1ccccc1	x	x	12*	3	-8	-4
Cc1ccc[n+](-c2nc3ccccc3nc2[N-]S(=O)(=O)c2ccccc2)c1	8	-2	-1	-8	x	x
COc1ccc(NS(=O)(=O)c2ccc(S(=O)(=O)N3CCCC3)cc2)cc1Cl	3	1	15*	2	3	1
O=C1N2CCSC2=NC1(NS(=O)(=O)c1ccccc1)C(F)(F)F (stereo not drawn)	-4	0	10*	5	2	2
C=C1C(=O)[C@]23C[C@H]1CC[C@H]2[C@]1(C)CCC[C@@](C)(C(=O)OC)[C@H]1C[C@@H]3O	x	x	-1	-1	x	x
O=c1[nH]c(C2CCN(S(=O)(=O)c3ccc4c(c3)OCCO4)CC2)nc2c1nnn2Cc1ccc(F)cc1	-4	0	1	-6	x	x
C/C(=N/NC(=O)c1cccs1)c1cccc(N)c1	-6	0	11*	-12	-12	-9
Cc1cccc2[nH]c(CN(C)C(=O)C3CCC(=O)N(C4CC4)C3)nc12 (stereo not drawn)	-17	0	-1	-4	x	x
Cc1ccc(S(=O)(=O)N(C)C)cc1NC(=O)[C@H](Cc1ccccc1)N1C(=O)c2ccccc2C1=O	-12	0	2	3	x	x
OC(CN1CCOCC1)Cn1c2ccccc2c2ccccc21 (stereo not drawn)	34	1	5	-2	x	x
COc1cccc(-c2nc(-c3ccc(NC(=O)c4cccnc4)cc3)no2)c1	20	2	3	3	x	x
Cc1ccc(CN2CCC[C@]3(N[C@H](c4ccc(C)cc4)[C@@H]4C(=O)N(Cc5ccccc5)C(=O)[C@@H]43)C2=O)cc1	x	x	9.9*	8	-2	1
c1ccc2oc(SCc3cn4ccsc4n3)nc2c1	1	0	9.5*	9	-1	-1

Assay outcomes (PubChem)
